Data: ChEMBL document CHEMBL3608304, “Anti-inflammatory Labdane Diterpenoids from Leonurus macranthus” (J Nat Prod, 2015)

What was measured:
BV-2 [1] = assay: Inhibition of LPS-activated nitric oxide production in mouse BV2 cells pre-treated for 60 mins before LPS challenge for 24 hrs by Griess assay; assay type: functional, cell-based
Summary of the method: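 LPS-activated BV-2 microglial cells; NO production measured by Griess assay; indomethacin as positive control; results expressed as IC50 (μM).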

[2] = Toxicity against mouse BV2 cells assessed as effect on cell viability at 80 uM incubated for 24 hrs by MTT assay; assay type: cell-based; settings: bv-2, 24 h
BV-2 [3] = assay: Inhibition of LPS-activated nitric oxide production in mouse BV2 cells at 80 uM pre-treated for 60 mins before LPS challenge for 24 hrs by Griess assay; assay type: functional

SMILES | IC50 (BV-2 [1]) [µM] | Activity [2] | inhibition at 80 µM (BV-2 [3]) [%]
CC(=O)OCC[C@]1(C)CC[C@@]2(O1)[C@H](C)[C@@H](O)[C@@H](OC(C)=O)[C@H]1[C@@](C)(COC(C)=O)[C@H](OC(C)=O)CC[C@@]12C | 11 | Non-toxic | 
CC(=O)O[C@@H]1CC[C@]2(C)C(CCC(C)(O)CCO)=C(C)C(=O)[C@@H](O)[C@H]2[C@@]1(C)CO (stereo partly drawn) |  |  | < 50
COc1ccc2c(c1)c(CC(=O)O)c(C)n2C(=O)c1ccc(Cl)cc1 [INDOMETHACIN] | 35.7 |  | 
CC(=O)OC[C@@]1(C)[C@H](OC(C)=O)CC[C@]2(C)C(CCC(C)(O)CCO)=C(C)C(=O)[C@@H](OC(C)=O)[C@@H]12 (stereo partly drawn) |  |  | 50
CC(=O)OC[C@@]1(C)[C@H](O)CC[C@@]2(C)[C@H]1CC(=O)[C@@H](C)[C@]21CC[C@@](C)(CCO)O1 | 36.9 | Non-toxic | 
CC(=O)OCC[C@]1(C)CC[C@@]2(O1)[C@H](C)[C@@H](O)C(=O)[C@H]1[C@@](C)(COC(C)=O)[C@H](O)CC[C@@]12C | 13.2 | Non-toxic | 
CC(=O)OCC[C@]1(C)CC[C@@]2(O1)[C@H](C)C(=O)[C@@H](OC(C)=O)[C@H]1[C@@](C)(COC(C)=O)[C@H](O)CC[C@@]12C | 63.7 | Non-toxic | 
CC(=O)OCC[C@]1(C)CC[C@@]2(O1)[C@H](C)C(=O)[C@@H](O)[C@H]1[C@@](C)(COC(C)=O)[C@H](O)CC[C@@]12C | 45.7 | Non-toxic | 
CC(=O)O[C@@H]1C(=O)[C@@H](C)[C@]2(CC[C@@](C)(CCO)O2)[C@@]2(C)CC[C@@H](OC(C)=O)[C@](C)(CO)[C@H]12 | 16.2 | Non-toxic | 
CC(=O)OCC[C@]1(C)CC[C@@]2(O1)[C@H](C)C(=O)[C@@H](OC(C)=O)[C@H]1[C@@](C)(COC(C)=O)[C@H](OC(C)=O)CC[C@@]12C | 48.1 | Non-toxic | 
CC(=O)OC[C@@]1(C)[C@H](OC(C)=O)CC[C@@]2(C)[C@H]1[C@H](O)C(=O)[C@@H](C)[C@]21CC[C@@](C)(CCO)O1 | 41.7 | Non-toxic | 
CC(=O)OCCC(C)(O)CCC1=C(C)C(=O)[C@@H](OC(C)=O)[C@H]2[C@@](C)(COC(C)=O)[C@H](OC(C)=O)CC[C@]12C (stereo partly drawn) | 12.7 | Non-toxic | 
CC(=O)OC[C@@]1(C)[C@H](O)CC[C@]2(C)C(CCC(C)(O)CCO)=C(C)C(=O)[C@@H](OC(C)=O)[C@@H]12 (stereo partly drawn) |  |  | < 50
CC(=O)OC[C@@]1(C)[C@H](O)CC[C@]2(C)C(CCC(C)(O)CCO)=C(C)C(=O)[C@@H](O)[C@@H]12 (stereo partly drawn) | 53.6 | Non-toxic | 
CC(=O)OC[C@@]1(C)[C@H](OC(C)=O)CC[C@@]2(C)[C@H]1[C@H](OC(C)=O)C(=O)[C@@H](C)[C@]21CC[C@@](C)(CCO)O1 | 20.7 | Non-toxic | 
CC(=O)OCC[C@]1(C)CC[C@@]2(O1)[C@H](C)[C@@H](OC(C)=O)[C@@H](O)[C@H]1[C@@](C)(COC(C)=O)[C@H](OC(C)=O)CC[C@@]12C | 10 | Non-toxic | 
